Measurements as given in ChEMBL document CHEMBL1144528, “Synthesis of 8-thiabicyclo[3.2.1]octanes and their binding affinity for the dopamine and serotonin transporters” (Bioorg Med Chem, 2007).

Experiments:
[1] = organism: Macaca mulatta; experiment: Selectivity for rhesus monkey DAT over rhesus monkey SERT
How it was run: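 Ratio of SERT IC50 ([3H]citalopram binding) to DAT IC50 ([3H]WIN35,428 binding), both measured in monkey caudate-putamen membranes.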

[2] = target: Sodium-dependent serotonin transporter (Macaca mulatta, UniProt Q9MYX0); experiment: Displacement of [3H]citalopram from SERT in rhesus monkey caudate-putamen; format: tissue-based
How it was run: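 Caudate-putamen membranes from rhesus or cynomolgus monkey (4 mg original wet weight/mL) in 50 mM Tris·HCl pH 7.4 with 100 mM NaCl. Incubated with 1 nM [3H]citalopram and a range of test drug concentrations for 2 h at 0-4 °C. Filtered over glass fibre filters pre-soaked in 0.1% polyethyleneimine, then scintillation counted. IC50 is the mean of ≥2 independent experiments in different brains, each in triplicate.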

[3] = target: Transporter (Macaca mulatta, UniProt Q7JHP9); experiment: Displacement of [3H]WIN-35428 from DAT in rhesus monkey caudate-putamen; format: tissue-based
How it was run: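 Rhesus or cynomolgus caudate-putamen membranes (4 mg original wet weight/mL) in 50 mM Tris·HCl pH 7.4, 100 mM NaCl. Incubated 2 h at 0-4 °C with 0.3 nM [3H]WIN35,428 and a range of drug concentrations. Filtered on 0.1% BSA-soaked glass fibre filters and scintillation counted. Nonspecific binding defined with 30 μM (-)-cocaine. IC50 is the mean of ≥2 experiments in different brains, each in triplicate.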

Chain of Sodium-dependent serotonin transporter (Q9MYX0 whole entry): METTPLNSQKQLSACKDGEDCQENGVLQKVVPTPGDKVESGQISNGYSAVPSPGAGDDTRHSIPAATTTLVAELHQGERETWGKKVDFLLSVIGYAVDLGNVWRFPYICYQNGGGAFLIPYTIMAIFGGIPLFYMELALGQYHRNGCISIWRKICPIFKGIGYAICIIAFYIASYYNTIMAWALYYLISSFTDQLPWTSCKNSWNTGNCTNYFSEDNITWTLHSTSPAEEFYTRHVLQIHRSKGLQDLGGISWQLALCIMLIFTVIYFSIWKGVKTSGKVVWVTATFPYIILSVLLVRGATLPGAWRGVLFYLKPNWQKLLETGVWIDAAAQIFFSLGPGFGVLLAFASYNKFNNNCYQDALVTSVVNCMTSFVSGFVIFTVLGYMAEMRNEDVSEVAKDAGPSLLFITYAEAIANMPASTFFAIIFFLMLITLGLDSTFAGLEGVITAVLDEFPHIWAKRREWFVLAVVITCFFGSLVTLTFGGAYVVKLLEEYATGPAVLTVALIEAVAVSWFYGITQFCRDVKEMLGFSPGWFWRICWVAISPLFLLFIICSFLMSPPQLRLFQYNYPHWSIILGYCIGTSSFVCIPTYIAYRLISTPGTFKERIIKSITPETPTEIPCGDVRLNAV
Chain of Transporter (Q7JHP9 whole entry): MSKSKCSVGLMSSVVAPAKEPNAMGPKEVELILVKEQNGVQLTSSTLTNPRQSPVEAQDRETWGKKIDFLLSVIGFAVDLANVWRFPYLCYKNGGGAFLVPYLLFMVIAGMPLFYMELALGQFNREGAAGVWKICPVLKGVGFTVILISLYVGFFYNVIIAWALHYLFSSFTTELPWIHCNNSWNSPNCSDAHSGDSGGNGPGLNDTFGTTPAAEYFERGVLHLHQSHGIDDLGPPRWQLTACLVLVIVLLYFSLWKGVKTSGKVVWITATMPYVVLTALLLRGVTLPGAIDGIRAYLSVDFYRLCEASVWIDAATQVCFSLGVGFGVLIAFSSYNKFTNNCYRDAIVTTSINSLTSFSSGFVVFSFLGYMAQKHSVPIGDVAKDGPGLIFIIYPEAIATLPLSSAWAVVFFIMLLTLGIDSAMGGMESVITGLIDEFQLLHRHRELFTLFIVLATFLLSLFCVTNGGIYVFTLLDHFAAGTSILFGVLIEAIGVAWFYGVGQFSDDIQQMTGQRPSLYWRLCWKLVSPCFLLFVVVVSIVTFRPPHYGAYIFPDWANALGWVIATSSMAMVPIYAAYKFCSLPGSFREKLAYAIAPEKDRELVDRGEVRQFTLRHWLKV

Structure (SMILES)	Ratio IC50 [1]	IC50 [2]	IC50 [3]
COC(=O)[C@@H]1[C@H]2CCC(C[C@H]1c1ccc(Cl)c(Cl)c1)S2	8	39 nM	4.9 nM
COC(=O)C1=C(c2ccc(F)cc2)CC2CCC1S2 (stereo unspecified)	> 127	> 30000 nM	220 nM
